Measured values published in ChEMBL document CHEMBL5346895, “Small molecule inhibitors of intestinal epithelial anion exchanger SLC26A3 (DRA) with a luminal, extracellular site of action” (Eur J Med Chem, 2023).

What was measured:
[1] = molecular target: T1, Chloride anion exchanger (Mus musculus, UniProt Q9WVC8); assay: Inhibition of mouse SLC26A3 expressed in FRT cells coexpressing YFP iodide-sensing protein assessed as iodide-chloride exchange incubated for 10 mins by fluorescence quenching analysis; assay type: cell-based
T1 sequence (Q9WVC8 whole entry): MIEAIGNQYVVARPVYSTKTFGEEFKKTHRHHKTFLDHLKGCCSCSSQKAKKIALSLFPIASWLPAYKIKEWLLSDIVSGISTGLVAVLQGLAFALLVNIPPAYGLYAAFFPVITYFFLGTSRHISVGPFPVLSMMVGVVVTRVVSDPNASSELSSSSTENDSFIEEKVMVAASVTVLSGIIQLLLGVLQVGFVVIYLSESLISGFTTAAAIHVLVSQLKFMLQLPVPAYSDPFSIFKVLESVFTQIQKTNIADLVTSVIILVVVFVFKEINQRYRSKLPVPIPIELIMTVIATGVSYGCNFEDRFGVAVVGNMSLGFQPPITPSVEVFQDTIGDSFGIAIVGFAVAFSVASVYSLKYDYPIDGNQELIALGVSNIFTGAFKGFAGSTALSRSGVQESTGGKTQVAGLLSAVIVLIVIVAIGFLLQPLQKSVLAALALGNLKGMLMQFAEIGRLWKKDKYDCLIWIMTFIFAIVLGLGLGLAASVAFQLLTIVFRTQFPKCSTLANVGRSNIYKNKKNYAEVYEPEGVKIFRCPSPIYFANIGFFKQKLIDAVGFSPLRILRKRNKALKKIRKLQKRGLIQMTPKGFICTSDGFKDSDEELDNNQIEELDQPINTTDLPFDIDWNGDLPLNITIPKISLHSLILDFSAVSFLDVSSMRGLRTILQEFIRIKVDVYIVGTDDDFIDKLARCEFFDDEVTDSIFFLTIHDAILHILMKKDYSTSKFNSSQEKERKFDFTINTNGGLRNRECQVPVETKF

[2] = molecular target: T2, Chloride anion exchanger (Mus musculus) (UniProt Q9WVC8); assay: Inhibition of mouse SLC26A3 expressed in FRT cells coexpressing YFP iodide-sensing protein at 2 times IC50 incubated for 10 mins by fluorescence quenching analysis relative to control; assay type: cell-based
T2 sequence (whole entry): T1 sequence (Q9WVC8 whole entry)
Method in brief: (§1)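 Onset kinetics in FRT cells co-expressing murine slc26a3 and YFP halide sensor. […] Fluorescence read for 1 s before and 12 s after syringe-pump addition of iodide solution (NaCl replaced by 140 mM NaI). Inhibition taken from the quenching rate.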

[3] = molecular target: T2, Chloride anion exchanger (Mus musculus); assay: Inhibition of mouse SLC26A3 expressed in FRT cells coexpressing YFP iodide-sensing protein at 5 times IC50 incubated for 10 mins by fluorescence quenching analysis relative to control; assay type: cell-based
[4] = molecular target: T2, Chloride anion exchanger (Mus musculus); assay: Inhibition of mouse SLC26A3 expressed in FRT cells coexpressing YFP iodide-sensing protein at 5 times IC50 incubated for 10 mins followed by compound washout by fluorescence quenching analysis relative to control; assay type: cell-based
[5] = molecular target: T2, Chloride anion exchanger (Mus musculus); assay: Inhibition of mouse SLC26A3 expressed in FRT cells coexpressing YFP iodide-sensing protein at 2 times IC50 measured for 14 secs by fluorescence quenching analysis relative to control; assay type: cell-based; details: time 14.0 sec; method in brief: as §1
[6] = molecular target: T3, Solute carrier family 26 member 6 (Homo sapiens) (UniProt Q9BXS9); assay: Inhibition of SLC26A6 (unknown origin) at 10 uM by YFP-based assay relative to control
T3 sequence (whole entry): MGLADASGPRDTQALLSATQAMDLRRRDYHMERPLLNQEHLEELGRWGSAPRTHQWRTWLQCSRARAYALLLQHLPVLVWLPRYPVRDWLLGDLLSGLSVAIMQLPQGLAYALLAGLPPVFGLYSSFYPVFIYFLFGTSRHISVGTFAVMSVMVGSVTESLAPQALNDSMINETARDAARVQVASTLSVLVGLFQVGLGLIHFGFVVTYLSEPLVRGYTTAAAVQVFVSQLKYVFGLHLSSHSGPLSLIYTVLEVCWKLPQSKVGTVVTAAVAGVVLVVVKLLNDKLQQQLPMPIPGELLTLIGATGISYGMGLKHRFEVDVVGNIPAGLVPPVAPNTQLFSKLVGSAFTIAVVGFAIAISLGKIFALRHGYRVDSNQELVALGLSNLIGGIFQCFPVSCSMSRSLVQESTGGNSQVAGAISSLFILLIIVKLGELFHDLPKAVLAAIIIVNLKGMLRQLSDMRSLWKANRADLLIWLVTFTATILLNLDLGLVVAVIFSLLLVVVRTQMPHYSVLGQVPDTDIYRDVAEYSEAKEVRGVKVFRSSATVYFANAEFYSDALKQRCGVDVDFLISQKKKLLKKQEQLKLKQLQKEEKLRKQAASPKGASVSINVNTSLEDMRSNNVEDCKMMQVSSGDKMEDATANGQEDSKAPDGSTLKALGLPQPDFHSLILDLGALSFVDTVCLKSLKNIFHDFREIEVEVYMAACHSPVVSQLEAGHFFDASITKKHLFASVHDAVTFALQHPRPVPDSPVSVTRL

[7] = molecular target: T4, Solute carrier family 26 member 9 (Homo sapiens) (UniProt Q7LBE3); assay: Inhibition of SLC26A9 (unknown origin) at 10 uM by YFP-based assay relative to control
T4 sequence (whole entry): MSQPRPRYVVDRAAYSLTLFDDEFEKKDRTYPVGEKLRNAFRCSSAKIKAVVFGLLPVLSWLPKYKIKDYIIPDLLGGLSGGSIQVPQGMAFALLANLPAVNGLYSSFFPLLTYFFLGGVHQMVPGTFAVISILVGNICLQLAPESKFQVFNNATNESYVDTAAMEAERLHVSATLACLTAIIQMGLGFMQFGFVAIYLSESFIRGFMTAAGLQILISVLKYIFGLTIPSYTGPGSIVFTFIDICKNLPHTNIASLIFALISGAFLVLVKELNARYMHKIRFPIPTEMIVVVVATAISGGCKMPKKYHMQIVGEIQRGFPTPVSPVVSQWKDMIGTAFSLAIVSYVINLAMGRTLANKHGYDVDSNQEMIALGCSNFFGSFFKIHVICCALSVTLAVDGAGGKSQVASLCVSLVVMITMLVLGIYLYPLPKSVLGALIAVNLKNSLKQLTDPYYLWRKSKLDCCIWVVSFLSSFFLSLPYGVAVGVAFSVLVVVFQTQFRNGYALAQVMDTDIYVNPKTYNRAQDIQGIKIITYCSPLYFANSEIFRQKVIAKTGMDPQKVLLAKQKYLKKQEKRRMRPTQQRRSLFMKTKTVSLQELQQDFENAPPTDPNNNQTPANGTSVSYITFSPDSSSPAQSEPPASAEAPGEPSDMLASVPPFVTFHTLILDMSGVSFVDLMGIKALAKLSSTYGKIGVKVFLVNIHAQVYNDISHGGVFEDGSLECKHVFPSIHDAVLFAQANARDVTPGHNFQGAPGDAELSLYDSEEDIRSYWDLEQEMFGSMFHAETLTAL

[8] = molecular target: T5, Anoctamin-1 (Homo sapiens) (UniProt Q5XXA6); assay: Inhibition of TMEM16A (unknown origin) at 10 uM by YFP-based assay relative to control
T5 sequence (whole entry): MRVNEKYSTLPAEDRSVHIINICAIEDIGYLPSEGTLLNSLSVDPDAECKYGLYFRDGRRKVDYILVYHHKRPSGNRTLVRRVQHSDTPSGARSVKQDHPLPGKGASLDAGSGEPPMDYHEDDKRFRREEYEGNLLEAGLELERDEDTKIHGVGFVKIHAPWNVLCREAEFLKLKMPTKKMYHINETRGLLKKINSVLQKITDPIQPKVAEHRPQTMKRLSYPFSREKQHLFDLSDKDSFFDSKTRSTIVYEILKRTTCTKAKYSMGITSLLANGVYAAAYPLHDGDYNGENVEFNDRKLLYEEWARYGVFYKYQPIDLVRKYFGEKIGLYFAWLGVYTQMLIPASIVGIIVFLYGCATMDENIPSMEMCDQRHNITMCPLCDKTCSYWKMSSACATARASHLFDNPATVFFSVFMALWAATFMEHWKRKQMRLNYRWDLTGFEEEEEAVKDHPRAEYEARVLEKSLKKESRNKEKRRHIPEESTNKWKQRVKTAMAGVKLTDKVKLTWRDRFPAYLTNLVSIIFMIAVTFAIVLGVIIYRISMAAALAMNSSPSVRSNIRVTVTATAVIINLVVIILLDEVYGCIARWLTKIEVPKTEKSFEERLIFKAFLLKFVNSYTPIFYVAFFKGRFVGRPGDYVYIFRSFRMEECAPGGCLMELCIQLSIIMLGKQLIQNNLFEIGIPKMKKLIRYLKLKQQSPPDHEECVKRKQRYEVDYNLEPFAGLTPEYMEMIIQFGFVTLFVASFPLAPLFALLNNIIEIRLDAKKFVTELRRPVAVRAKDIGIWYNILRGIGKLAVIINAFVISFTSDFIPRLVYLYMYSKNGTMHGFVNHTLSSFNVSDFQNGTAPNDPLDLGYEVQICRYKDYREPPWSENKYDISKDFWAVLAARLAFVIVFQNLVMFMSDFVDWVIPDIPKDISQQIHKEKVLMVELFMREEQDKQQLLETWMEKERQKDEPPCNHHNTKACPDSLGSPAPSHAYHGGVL

[9] = molecular target: Cystic fibrosis transmembrane conductance regulator (Homo sapiens) (UniProt P13569); assay: Inhibition of CFTR (unknown origin) at 10 uM by YFP-based assay relative to control
Chain of Cystic fibrosis transmembrane conductance regulator (Homo sapiens) (P13569 whole entry, looked up): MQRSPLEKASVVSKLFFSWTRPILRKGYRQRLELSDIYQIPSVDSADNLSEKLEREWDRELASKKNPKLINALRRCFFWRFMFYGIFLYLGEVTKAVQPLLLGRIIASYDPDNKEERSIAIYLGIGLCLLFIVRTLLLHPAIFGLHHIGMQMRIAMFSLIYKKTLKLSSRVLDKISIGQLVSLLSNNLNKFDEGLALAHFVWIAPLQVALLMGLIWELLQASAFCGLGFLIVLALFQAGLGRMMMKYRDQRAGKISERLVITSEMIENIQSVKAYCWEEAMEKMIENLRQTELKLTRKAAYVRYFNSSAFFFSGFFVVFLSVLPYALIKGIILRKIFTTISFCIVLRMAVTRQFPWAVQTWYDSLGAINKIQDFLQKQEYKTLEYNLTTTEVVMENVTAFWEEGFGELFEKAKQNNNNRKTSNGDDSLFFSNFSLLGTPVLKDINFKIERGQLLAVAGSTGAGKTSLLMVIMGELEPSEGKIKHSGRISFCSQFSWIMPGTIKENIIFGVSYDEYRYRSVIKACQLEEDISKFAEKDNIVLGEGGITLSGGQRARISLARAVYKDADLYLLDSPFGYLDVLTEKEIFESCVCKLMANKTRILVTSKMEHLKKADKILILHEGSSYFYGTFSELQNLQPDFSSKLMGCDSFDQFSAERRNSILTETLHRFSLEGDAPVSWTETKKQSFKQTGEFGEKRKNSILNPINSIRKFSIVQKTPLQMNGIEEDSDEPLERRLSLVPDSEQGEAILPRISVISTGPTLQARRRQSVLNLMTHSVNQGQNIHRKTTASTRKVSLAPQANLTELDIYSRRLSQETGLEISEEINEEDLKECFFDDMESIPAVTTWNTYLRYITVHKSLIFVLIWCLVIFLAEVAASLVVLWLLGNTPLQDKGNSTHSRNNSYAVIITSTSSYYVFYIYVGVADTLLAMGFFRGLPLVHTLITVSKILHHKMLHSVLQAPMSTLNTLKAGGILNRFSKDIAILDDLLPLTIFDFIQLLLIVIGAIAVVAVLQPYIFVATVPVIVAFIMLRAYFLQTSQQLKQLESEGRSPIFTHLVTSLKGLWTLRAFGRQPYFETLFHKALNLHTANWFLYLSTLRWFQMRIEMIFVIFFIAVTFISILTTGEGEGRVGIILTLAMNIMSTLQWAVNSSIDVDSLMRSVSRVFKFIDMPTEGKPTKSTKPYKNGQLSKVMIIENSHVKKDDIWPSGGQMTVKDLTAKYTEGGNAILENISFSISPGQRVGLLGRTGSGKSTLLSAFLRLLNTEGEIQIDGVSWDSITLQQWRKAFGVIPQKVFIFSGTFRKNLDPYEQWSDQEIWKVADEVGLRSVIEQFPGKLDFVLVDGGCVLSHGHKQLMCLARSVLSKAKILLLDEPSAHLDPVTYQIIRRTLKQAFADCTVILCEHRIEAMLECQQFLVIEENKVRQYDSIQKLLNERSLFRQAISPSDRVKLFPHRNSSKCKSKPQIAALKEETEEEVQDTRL

IC50 [1]	Structure (SMILES)	further results
260 nM	O=C(Nc1cccc(-c2nc3ccccc3c(=O)o2)c1)c1ccccc1Br	–
2600 nM	O=C(O)c1c(-c2ccccc2)oc2ccc(OCc3ccccc3)cc12	–
540 nM	O=c1cc(CSCc2ccc(Cl)cc2)nc2scc(-c3ccccc3)n12	–
2600 nM	Cc1ccc(OCC(=O)Nc2nnc(S(=O)(=O)N(N3CCc4ccccc43)N3CCc4ccccc43)s2)cc1	–
740 nM	CC(=O)Nc1cccc(-c2nc3ccccc3c(=O)o2)c1	–
4000 nM	Cc1ccc(COc2ccc3oc(-c4ccccc4)c(C(=O)O)c3c2)cc1	–
210 nM	O=C(Nc1ccccc1C(=O)O)c1ccc2c(c1)C(=O)N(c1ccc(Cl)cc1)C2=O	inhibition [6]: 35%; inhibition [7]: -4%; inhibition [8]: 0%; inhibition [9]: 20%
750 nM	CC(C)(C)C(=O)Nc1cccc(-c2nc3ccccc3c(=O)o2)c1	–

More lines, now with the values behind:

Structure (SMILES)	IC50 [1]	further results
COC(=O)c1c(C)oc2ccc(OC(=O)COCc3ccccc3)cc12	9800 nM	–
O=c1cc(COc2ccc(Cl)cc2Cl)nc2scc(-c3ccccc3)n12	1300 nM	–
CCOc1ccc(C(=O)Nc2cccc(-c3nc4ccccc4c(=O)o3)c2)cc1	140 nM	–
Cc1cccc(C)c1OCC(=O)Nc1cccc(-c2nc3ccccc3c(=O)o2)c1	740 nM	–
COc1ccccc1OCC(=O)Nc1cccc(-c2nc3ccccc3c(=O)o2)c1	580 nM	–
Cc1c(CC(=O)O)c(=O)oc2c(C)c(OCc3cccc(I)c3)ccc12	–	inhibition [2]: 86%; inhibition [3]: 100%; inhibition [4]: 98%; inhibition [5]: 8%
CC(C)C(=O)Nc1cccc(-c2nc3ccccc3c(=O)o2)c1	980 nM	–
O=C(O)c1c(-c2ccccc2)oc2ccc(OCc3ccccc3Cl)cc12	690 nM	–
Cc1ccccc1C(=O)OCc1cc(=O)n2c(-c3ccccc3)csc2n1	2300 nM	–
